Results of several laboratories.
Compare with care: the assays were run in different laboratories.
BRAF V600E: Serine/threonine-protein kinase B-raf (BRAF, Homo sapiens, UniProt P15056, V600E)
BRAF: Serine/threonine-protein kinase B-raf (BRAF, Homo sapiens, UniProt P15056)

Cc1c(NC(=O)c2cc(C(N)=O)nc3cc(F)ccc23)c(C(F)(F)F)nn1Cc1ccc(C(C)(C)C)cc1  remaining binding (BRAF V600E; cell-free assay, competition with immobilised ligand; 1 µM): 98%
COc1cc(Cl)c(C(=O)N[C@@H](CN[C@H]2CC[C@@H](N)CC2)Cc2ccc(C#N)cc2)cc1-c1ccc(CN[C@H](C)c2ccc(C)cc2)o1  remaining activity (BRAF; enzyme activity, inhibitor; 1 µM): 97%
CC(C)(C)c1nc(-c2cccc(NS(=O)(=O)c3c(F)cccc3F)c2F)c(-c2ccnc(N)n2)s1  activity vs control (BRAF V600E; enzyme activity, inhibitor, radiometric; 1 µM): 1%
Cc1ccc(C(CS(=O)(=O)c2ccccc2)=NNC2=NC(=O)C(=NNc3ccccc3)S2)cc1  inhibition (BRAF V600E; enzyme activity, inhibitor, ATP luminescence; 1 µM): 67%
CC(C)(C)c1nc2c(s1)c1nc(N)ncc1c1ccc(NS(=O)(=O)c3c(F)cccc3F)c(F)c12  remaining activity (BRAF; enzyme activity, inhibitor, radiometric; 1 µM): 27%
C[C@H](c1ccc(F)cc1)N(Cc1cccc(C(=O)O)c1)C(=O)c1cnc2ccccc2c1  remaining binding (BRAF V600E; cell-free assay, competition with immobilised ligand; 1 µM): 100%
C[S+]([O-])c1ccc(-c2nc(-c3ccncc3)c(-c3ccc(F)cc3)[nH]2)cc1 (stereo not drawn)  remaining signal (BRAF; cell-free assay; 0.5 µM): 78.8%
Cc1ccc(C(CS(=O)(=O)c2ccccc2)=NNC2=NC(=O)C(=NNc3ccc([N+](=O)[O-])cc3)S2)cc1  inhibition (BRAF V600E; enzyme activity, inhibitor, ATP luminescence; 10 nM): 31%
CN(C)C1CCN(CC#Cc2nn(C3CCCC3)c3nc(NCc4ccccc4)ncc23)C1 (stereo not drawn)  inhibition (BRAF; enzyme activity, inhibitor, FRET; 0.1 µM): -3%
Cc1ccc(C(CS(=O)(=O)c2ccccc2)=NNc2nc(-c3ccc(OCCCCOc4ccc(-c5csc(NN=C(CS(=O)(=O)c6ccccc6)c6ccc(C)cc6)n5)cc4)cc3)cs2)cc1  inhibition (BRAF V600E; enzyme activity, inhibitor, ATP luminescence; 1 µM): 84%
Cc1cc(NC(=O)c2cccc3cc(-c4cccc5[nH]nc(N)c45)ccc23)ccc1F  activity vs control (BRAF; enzyme activity, inhibitor; 0.1 µM): 99%
CN(c1nccc(-c2cnn3ncccc23)n1)C1CC1  remaining binding (BRAF; binding; 1 µM): 100%
NC(=S)NN=C(CS(=O)(=O)c1ccccc1)c1ccc(F)cc1  inhibition (BRAF V600E; enzyme activity, inhibitor, ATP luminescence; 1 µM): 76%
N[C@@H]1CCN(c2nccc(-c3cnn4ncccc34)n2)C1  remaining binding (BRAF; binding; 1 µM): 100%
COc1ccc2c(c1)O[C@H](c1ccc(OC)c(OC)c1)C[C@@H]2NC(=O)C1(c2ccc3c(c2)OC(F)(F)O3)CC1  remaining binding (BRAF V600E; cell-free assay, competition with immobilised ligand; 1 µM): 93%
Nc1ncnc2occ(-c3ccc(NC(=O)Nc4cc(C(F)(F)F)ccc4F)cc3)c12  remaining signal (BRAF V600E; cell-free assay; 20 µM): 0.05%
CC(C)(O)[C@H]1CC[C@H](Nc2ccc3ncc(-c4cccc(C(F)(F)F)c4)n3n2)CC1  remaining activity (BRAF; enzyme activity, inhibitor; 1 µM): 93.8%
O=C1NC(=O)c2cc(Nc3ccc(F)cc3)c(Nc3ccc(F)cc3)cc21  remaining signal (BRAF; cell-free assay; 0.5 µM): 94.2%
Cc1sc(C(=O)NC2COC2)cc1-n1cc(NC(=O)Nc2c(F)cccc2Cl)cn1  remaining activity (BRAF; enzyme activity, inhibitor; 10 µM): 105%
COc1ccc(-c2csc(NN=C(CS(=O)(=O)c3ccccc3)c3ccc(F)cc3)n2)cc1  inhibition (BRAF V600E; enzyme activity, inhibitor, ATP luminescence; 1 µM): 72%
COc1ccc2cc(OCC3(C(=O)O)CN(C(=O)c4ccc(F)cc4)C3)ccc2c1  remaining binding (BRAF; cell-free assay, competition with immobilised ligand; 1 µM): 93%
Cc1ccc(C(CS(=O)(=O)c2ccccc2)=NNC2=NC(=O)C(=NNc3ccc(Cl)cc3)S2)cc1  inhibition (BRAF V600E; enzyme activity, inhibitor, ATP luminescence; 1 µM): 61%
CCOCCn1cc(C(=O)Nc2ccc(-n3nc(-c4cccnc4)cc3C(F)(F)F)cn2)ccc1=O  remaining binding (BRAF V600E; cell-free assay, competition with immobilised ligand; 1 µM): 97%
Cc1ccc(C(=O)NCc2ccsc2)cc1C#Cc1cn(C(C)C)c2ncnc(N)c12  activity vs control (BRAF; enzyme activity, inhibitor; 1 µM): 47%
CNC(=O)c1ccc(Nc2ncc(C(F)(F)F)c(NCc3nccnc3N(C)S(C)(=O)=O)n2)cc1  remaining binding (BRAF V600E; cell-free assay, competition with immobilised ligand; 0.1 µM): 100%
C[C@@H]1CCN(C(=O)CC#N)C[C@@H]1N(C)c1ncnc2[nH]ccc12  remaining signal (BRAF; cell-free assay; 0.5 µM): 93.7%
Cc1c(NC(=O)c2cc(C(N)=O)nc3cc(F)ccc23)c(C(F)(F)F)nn1Cc1ccc(C#N)cc1  remaining binding (BRAF; cell-free assay, competition with immobilised ligand; 1 µM): 91%
CC1CCCN1c1nccc(-c2cnn3ncccc23)n1 (stereo not drawn)  remaining binding (BRAF; binding; 1 µM): 100%
Cc1ccc(C(=O)Nc2ccc(CN3CCN(C)CC3)c(C(F)(F)F)c2)cc1C#Cc1cnc2cccnn12  remaining signal (BRAF; cell-free assay; 23.5 nM): 15%
O=C(Nc1cnc(Oc2ccc(F)cc2)nc1)N1CCc2ncccc2[C@@H]1c1ccc(F)cc1  remaining binding (BRAF V600E; cell-free assay, competition with immobilised ligand; 1 µM): 83%
